# Source: PubChem
# Only some compounds are listed: those with a hit (about 1.9% of all), similar ones and a draw of the others.
# NS3 helicase inh = HCV NS3 helicase inhibition; NS3 helicase DNA unwinding, Cy5 molecular beacon fluorescence; inhibition, % at 10.9 µM; 290,000 tested, 0.56% active;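 active means inhibition above the mean of all tested compounds plus 3 SD, set per campaign, cut at about 35% in these data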;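 further: 0% = DMSO wells and 100% = thioflavine S control wells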
#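 test system = hepatitis C virus NS3 helicase domain fragment enzyme | reagent = annealed dual-labelled DNA beacon duplex, ATP-started | times = 1 h at 25 °C | detection = Cy5 fluorescence, 0 and 60 min reads | read-out basis = percent inhibition from t60/t0 fluorescence ratio | control set = DMSO and thioflavine S | replication = one well per compound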
# PP5 inh = PP5 (human) phosphatase inhibition; 320,000 tested, 0.18% active; purified PP5c, OMFP substrate fluorescence; AID 1987; inhibition, % at 6.7 µM;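 active means inhibition above the campaign's mean inhibition across all tested compounds plus 3 SD, cut at about 9.5% in these data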;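 further: 0% = DMSO only and 100% = 100 µM cantharidin control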
# Target sequence (P53041 whole entry, looked up): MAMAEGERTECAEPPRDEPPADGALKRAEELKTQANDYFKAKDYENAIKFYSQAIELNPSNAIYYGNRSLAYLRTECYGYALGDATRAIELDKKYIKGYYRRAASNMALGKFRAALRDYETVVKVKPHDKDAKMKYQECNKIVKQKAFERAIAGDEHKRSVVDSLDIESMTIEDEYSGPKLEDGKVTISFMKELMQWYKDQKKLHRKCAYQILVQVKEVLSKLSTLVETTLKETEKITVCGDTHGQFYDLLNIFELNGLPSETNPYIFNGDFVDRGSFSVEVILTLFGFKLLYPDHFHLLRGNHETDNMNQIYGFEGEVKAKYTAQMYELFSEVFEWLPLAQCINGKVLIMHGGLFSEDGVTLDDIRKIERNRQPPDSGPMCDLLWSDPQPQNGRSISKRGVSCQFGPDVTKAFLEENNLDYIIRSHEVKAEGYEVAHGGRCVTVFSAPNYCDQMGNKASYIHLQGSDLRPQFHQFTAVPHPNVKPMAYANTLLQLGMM
# HIF act = HIF pathway transcriptional activation | 300,000 tested, 0.32% active | AID 1910 | U2OS HRE-luciferase reporter, luminescence; normalized: DMSO 0%, desferrioxamine 100% | activation, % at 7.5 µM (by protocol);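 active means mean activation of at least 10% of the iron chelator positive control signal, with at least half of replicates also reaching 10%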
# DNA FID counter-1 = fluorescent intercalator displacement, NS3 helicase counter-screen; DNA fluorescent intercalator displacement, fluorescence; inhibition, % at 7.9 µM; 290,000 tested, 0.17% active; AID 1845;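 further: 0% = vehicle and 100% = reference compound; higher means more ethidium bromide displaced from hairpin DNA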
# PP1 counter = blocks human PP1-alpha phosphatase, a PP5 counter-screen. purified PP1alpha, OMFP fluorescence. inhibition, % at 6.7 µM. 320,000 tested, 0.9% active. AID 2235;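 active means inhibition above the mean inhibition of all tested compounds plus 3 SD, computed separately for each screening campaign, cut at about 15% in these data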
# NS3 helicase cf = HCV NS3 helicase inhibition, confirmation assay; inhibition, % at 10.9 µM; shares compounds with NS3 helicase inh; 1,600 tested, 31% active; NS3 helicase DNA unwinding, Cy5 molecular beacon fluorescence;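 active means inhibition above the mean of all tested compounds plus 3 SD, cutoff set per campaign, cut at about 36% in these data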
# DNA FID counter-2 = intercalator displacement, NS3 helicase counter-screen | shares compounds with NS3 helicase inh | DNA fluorescent intercalator displacement, fluorescence | inhibition, % at 7.9 µM | 1,600 tested, 4% active | AID 1945;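 further: 0% = vehicle and 100% = reference compound; higher means more displacement of ethidium bromide from the DNA hairpin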
# FID counter DR = counter-screen for HCV NS3 helicase inhibitors: DNA intercalator displacement dose response | shares compounds with NS3 helicase inh | fluorescent intercalator displacement from DNA, fluorescence | IC50, µM | 120 tested, under 10 active | AID 2172; call rule not given here
# Starred values were filed as active, the others as inactive; x = no result shown; ! = not active in a repeat. Unless noted, no stated cut-off is given here; in the data, active means inhibition above about 37%; inactive means the rest.
SMILES,NS3 helicase inh,PP5 inh,HIF act,DNA FID counter-1,PP1 counter,NS3 helicase cf,DNA FID counter-2,others
CCNc1nnc(-c2ccc(C)cc2)o1,51.9*,1.9,3.7,1.7,-0.8,4.2,2.0,
Cc1ccccc1NC(=S)NCCSc1ccc(Cl)cc1,78.3*,2.2,0.0,48.8*,-0.5,6.1,-0.8,
CN(CC(=O)Nc1ccccc1Br)C(=O)CCCSc1nc2ccccc2[nH]1,x,-0.6,-0.3,x,-3.6,x,x,
Cc1ccc(-c2csc(N/N=C/c3ccco3)n2)c(C)c1,39.7*,-1.4,0.3,-4.3,5.6,-9.6,10.1,
CC1CCc2c(sc(/N=C/c3cccnc3)c2C(N)=O)C1 (stereo not given),4.5,1.2,0.5,-7.2,0.3,x,x,
COCc1cc(=O)n2[nH]c(-c3ccco3)cc2n1,-7.1,-1.6,-0.3,-2.4,1.2,x,x,
CCCCC(=O)NS(=O)(=O)c1ccc(NS(C)(=O)=O)cc1,-5.1,-0.3,-0.2,0.2,1.1,x,x,
C=CCn1c(SCCCC)nc(O)cc1=O,39.9*!,-0.3,-0.3,-2.5,7.5,-3.6,-10.1,
Cc1cc(C)cc(C(=O)NCC(=O)OCC(=O)NCc2ccco2)c1,0.6,-2.1,-0.1,-9.5,-2.2,x,x,
COc1cccc(CCc2nnc(CCC(=O)N3CCN(Cc4ccccn4)CC3)o2)c1,-14.6,-0.2,-0.4,-13.8,-7.0,x,x,
Clc1ccc(-c2nc(Cc3ccccc3Cl)no2)cc1,0.9,2.3,0.7,-0.9,4.1,x,x,
CNC(=O)C(=O)NCCN1CCN(S(=O)(=O)c2ccc3ccccc3c2)CC1,18.4,x,-45.0,-17.2,x,x,x,
O=C(CC(SCc1ccco1)c1ccc(O)cc1)c1cccs1 (stereo not given),69.2*,2.5,3.2,2.9,1.0,-0.2,-11.1,
O=C(O)Cn1c2c(c3ccccc31)CSc1ccc(Cl)cc1-2,36.5*,1.2,-7.9,12.7,11.7,83.5*,-10.5,
COc1ccccc1NS(=O)(=O)c1cc(NC(=O)Nc2ccccc2)ccc1N1CCCCC1,18.6,2.5,x,-2.3,1.1,x,x,
Cc1ccc(NC(=O)CN(C)S(=O)(=O)c2cccc3nsnc23)cc1,-4.0,4.0,0.1,-3.6,1.1,x,x,
CC(=O)NC(c1cc(Cl)c2cccnc2c1O)C1CC1 (stereo not given),x,-0.2,x,x,1.3,x,x,
CC(=O)c1ccc(N2CCN(S(=O)(=O)c3ccc(-c4cc(C)no4)s3)CC2)cc1,-0.8,1.0,0.5,-4.1,5.7,x,x,
COc1ccc(/C=C/C(=O)NC(=S)NNC(=O)c2cnccn2)cc1,-2.9,0.5,-0.1,-3.1,5.4,x,x,
O=C(NCCc1cccs1)C12CN(Cc3ccccc3)CC1C(c1cccc([N+](=O)[O-])c1)=NO2 (stereo not given),56.0*,4.8,-0.3,-15.6,8.2,2.0,-21.2,
CNc1ccc(Br)cc(C(=O)/C=C/c2cc(OC)ccc2OC)c1=O,40.5*,2.9,-0.4,-22.3,6.1,61.0*,-9.4,FID counter DR=>79.4
COc1ccc(CC(=O)Nc2cc(=O)n(C)c(=O)n2C)cc1,55.6*,-0.9,-0.5,-3.9,-1.7,0.5,-1.9,
COc1cccc(-n2c(SCc3cc(=O)oc4cc(O)c(O)cc34)nc3ccccc3c2=O)c1,85.9*,3.0,-0.8,20.1,12.4,134.2*,0.5,FID counter DR=>79.4
C=CCOC(=O)C1=C[C@@H](c2ccc(C(F)(F)F)cc2)C[C@@H](OCc2ccc(CO)cc2)O1,x,5.2,-0.8,x,9.9,x,x,
O=C(NC1CCN(C(=O)C2CCCCC2)CC1)c1ccccc1,0.5,0.6,0.0,-10.5,0.7,x,x,
SMILES,NS3 helicase inh,PP5 inh,HIF act,DNA FID counter-1,PP1 counter,NS3 helicase cf,DNA FID counter-2,others
NS(=O)(=O)c1ccc2nc(NC(=O)c3ccc4ncsc4c3)sc2c1,43.6*,0.8,0.9,-15.0,4.3,42.3*,10.6,FID counter DR=>79.4
C=CCN1C(=O)/C(=C/c2ccc(-c3ccc(F)cc3)o2)SC1=S,78.3*,0.4,0.1,-0.8,0.5,-9.8,21.1,
O=C(O)c1cc(N2N=C(C(F)(F)F)/C(=C/C=C/c3ccco3)C2=O)ccc1Cl,60.8*,x,x,12.6,x,80.0*,70.8*,
CC(=C\c1ccccc1)/C=C1/SC(=S)N(CCCC(=O)O)C1=O,59.3*,x,-51.9,-33.4,x,60.7*,-9.6,
CC(C)CC(c1nnnn1Cc1ccc(F)cc1)N1CCC(C(N)=O)CC1 (stereo not given),-6.4,-2.5,-0.4,-15.9,1.7,x,x,
O=C(/C=C/c1ccco1)NCC1(c2ccccc2)CCCC1,35.6,1.3,-0.1,-21.5,6.0,x,x,
COc1cc2c(cc1OC)CN(CC(=O)Nc1ccc(C)c(S(=O)(=O)N3CCOCC3)c1)CC2,-5.7,3.3,-0.6,-4.2,-4.1,x,x,
O=S(=O)(Cc1ccco1)Cc1nc(-c2ccc(Cl)cc2)cs1,43.2*,3.0,0.7,-19.0,-1.7,-14.5,-8.1,
CCC(C)[C@H](NC(=O)C1(c2ccccc2)CCN(C(=O)OC(C)(C)C)CC1)C(=O)N[C@@H](C(=O)O)c1ccccc1 (stereo not given in full),46.8*,4.1,0.2,-18.8,-5.0,25.0,-18.3,
CCOc1cccc(NC(=O)/C(C#N)=C\c2cn(CC(=O)O)c3ccccc23)c1,39.9*,2.3,0.0,-19.1,1.5,48.9*,-6.7,
O=C1C=C(c2ccc(F)cc2OCc2ccccc2)C[C@@H](c2ccc(F)cc2)C1,x,1.6,x,x,8.1,x,x,
CCOc1cccc(/C=C/c2ccc3cccc(O)c3n2)c1O,5.2,0.0,5.6,-8.6,12.0,x,x,
O=C(O)c1cccc(-n2c(/C=C/c3ccccc3)nc3ccccc3c2=O)c1,52.6*,1.5,-0.6,-25.3,12.2,53.3*,-22.9,FID counter DR=>79.4
O=C(O)/C(=C\c1ccco1)NC(=O)c1cccc2ccccc12,53.2*,3.4,-0.1,-11.9,3.5,-7.5,0.8,
CC(=O)Nc1ccc(S(=O)(=O)/N=C2/NC(=O)/C(=C\c3ccco3)S2)cc1,16.1,-0.8,0.1,-17.1,-2.8,x,x,
O=C1OC(c2ccco2)=N/C1=C\c1ccc(-c2cccc(C(F)(F)F)c2)o1,36.8*,0.7,0.0,-30.2,3.9,47.2*,-4.5,FID counter DR=>79.4
CCC(Cc1ccccc1)NC(=O)C1CC1 (stereo not given),40.5*,x,0.8,-11.1,x,0.3,8.9,
O=C(COc1ccc2ccccc2c1)N[C@@H](C(=O)O)c1ccc(O)cc1,43.1*,0.0,-23.8,-20.8,5.5,-29.3,-3.5,
Cc1cccc(CSc2nc3sc(C)c(C)c3c(=O)n2Cc2ccco2)c1,39.2*,-0.6,0.0,-9.3,1.4,-8.7,7.4,
COc1ccc(C(=O)N/N=C/c2ccc(OC)c(COc3ccc(F)cc3F)c2)cc1,-17.5,5.9,0.1,-26.0,2.3,x,x,
Cc1ccc(-n2c(C)cc(C(=O)NS(=O)(=O)c3ccc(C)cc3)c2C)cc1,38.8*,-2.5,0.1,-41.2,3.0,42.5*,-30.8,
O=C(Nc1ccc(Nc2ccncc2)cc1)c1ccc(Nc2ccnc3ccc([N+](=O)[O-])cc23)cc1,52.6*,x,0.6,38.9*,x,77.8*,102.7*,
